HTR1A agonist: agonists of human 5-HT1a serotonin receptor; P08908; CHO 5-HT1a Ga15 NFAT-bla reporter, FRET ratio; 0% basal, 100% maximal reference agonist; activation, % at 10 µM; actives 0.56% (n = 65,000); AID 567;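 active means activation above the screen-wide mean activation plus 3 SD, cut at about 19% in these data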;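 further: 0% = DMSO wells and 100% = 5-CT at EC100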
Target sequence (P08908 whole entry, looked up): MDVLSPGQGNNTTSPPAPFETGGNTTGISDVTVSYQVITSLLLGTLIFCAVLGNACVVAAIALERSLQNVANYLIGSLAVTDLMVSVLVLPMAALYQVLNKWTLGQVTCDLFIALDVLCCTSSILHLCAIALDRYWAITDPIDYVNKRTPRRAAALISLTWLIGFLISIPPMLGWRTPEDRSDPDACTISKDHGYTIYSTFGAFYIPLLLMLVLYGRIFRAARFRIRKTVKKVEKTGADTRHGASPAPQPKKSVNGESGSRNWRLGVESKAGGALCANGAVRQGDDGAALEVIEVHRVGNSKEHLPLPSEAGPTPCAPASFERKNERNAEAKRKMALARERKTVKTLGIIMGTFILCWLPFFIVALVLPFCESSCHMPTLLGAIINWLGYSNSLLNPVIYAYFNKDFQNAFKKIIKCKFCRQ
5HT1E ag: 5-HT1E (human) receptor agonism; P28566; CHO 5-HT1E Ga15 NFAT-bla reporter, FRET; 0% DMSO wells, 100% control agonist wells; activation, % at 6 µM; actives 0.69% (n = 65,000); AID 574;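 active means activation above a set limit, the screen-wide mean activation plus 3 SD, cut at about 8.5% in these data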;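 further: 100% = positive control agonist at 1 µM giving full maximal response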
5HT1E antag: blocks the human 5-HT1E serotonin receptor. CHO 5-HT1E Ga15 NFAT-bla reporter, FRET, antagonist. inhibition, % at 6 µM. actives 0.99% (n = 65,000). AID 571;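 active means inhibition above a set limit, the mean inhibition across every tested compound plus 3 SD, cut at about 29% in these data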;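 further: signal is the 460 over 535 nm emission ratio of beta-lactamase substrate; 0% = agonist plus DMSO wells and 100% = wells without agonist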
Jurkat viability: cytotoxicity toward Jurkat cells. Jurkat E6.1 viability, ATP luminescence, 48 h. inhibition, % at 4 µM. actives 1.2% (n = 56,000). AID 463;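 active means inhibition above the mean inhibition of all tested compounds plus 3 SD, cut at about 28% in these data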
5HT1a antag: 5-HT1a (human) receptor antagonism. CHO 5-HT1a Ga15 NFAT-bla reporter, antagonist mode. actives 0.68% (n = 62,000). inhibition, % at 10 µM. AID 612;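 active means inhibition above the mean of all tested compounds plus 3 SD, cut at about 43% in these data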;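 further: receptor stimulated by 5-CT agonist at 100 nM near EC80; beta-lactamase reporter measured by ratiometric fluorescence of a cleavable substrate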
HEK293 NFkB inh: lowers PMA/ionomycin-induced NF-kB signal in HEK293 cells. actives 0.21% (n = 62,000). HEK-293 NF-kB luciferase reporter, luminescence. inhibition, % at 3 µM. AID 465;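 active means inhibition above the mean of all tested compounds plus 3 SD, cut at about 40% in these data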;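 further: 0% = stimulated DMSO wells and 100% = 10 µM reference inhibitor 5653914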
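Signal: luciferase luminescence; Material: HEK-293 cells with stable firefly luciferase reporter driven by four HIV NF-kB elements; Probe or stimulus: PMA with ionomycin; Replication: tested once; Times: 1 h compound pretreatment, then 16 h stimulation at 37 °C, 5% CO2; Benchmarks: DMSO and 10 µM reference inhibitor; Evaluation: per-plate % inhibition versus controls.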
The depositor's hits bear a star; nt = not tested or not shown. This is a sample that favours compounds with a hit; in the whole collection about 3.3% have one here.

SMILES	HTR1A agonist	5HT1E ag	5HT1E antag	Jurkat viability	5HT1a antag	HEK293 NFkB inh
Cn1c(C(=O)NCCN2CCN(c3ccccc3F)CC2)cc2c(=O)n(C)c3ccccc3c21	7	4	-9	2	38	16
COc1ccc(-c2nn(C)c3sc(C(=O)NCc4ccco4)cc23)cc1OC	-1	0	12	7	-17	12
CS(=O)(=O)N1CCC(C(=O)Nc2ccc(Br)cc2F)CC1	-1	1	-2	-1	-10	-12
CN1C(=O)CC(N2CCN(CCN=CC3=C(O)CC(C)(C)CC3=O)CC2)C1=O (configuration not stated)	-1	0	-4	-9	55*	-6
CCOC(=O)C1=C(N)Oc2cc(C)n(CCc3ccc(OC)c(OC)c3)c(=O)c2C1c1cccnc1 (configuration not stated)	-1	-1	30*	5	0	23
Cc1ccc(C(=O)NCCn2cc(SCC(=O)Nc3cc(C)on3)c3ccccc32)cc1	-2	0	-3	7	10	47*
Cc1cnc(C(=O)Nc2cccc(-c3nnc4n3CCCCC4)c2)cn1	2	0	10	-2	8	18
CC(=O)c1cccc(NC(=O)c2nccnc2C(=O)O)c1	109*	-1	5	-5	-14	7
CCN(CC)c1ccc2c(C)c(CN3CCOCC3)c(=O)oc2c1	23*	6	-16	-2	-43	-1
COc1ccc(CCNC(=O)c2cc3ccccn3n2)c(OC)c1OC	-2	1	0	2	-8	-3
COCCNC(=O)c1cn(C)c(=O)c2cc(OC)c(OC)cc12	0	-1	5	nt	11	17
COCCn1c(CNc2ccc(F)cc2)nnc1SCC(=O)Nc1ccc(OC)cc1OC	0	0	-2	nt	-17	0
O=C(Nc1nnc(C2CC2)o1)c1ccc(S(=O)(=O)N2CCCc3ccccc32)cc1	-2	0	1	102*	0	-1
CCN(CC)c1ccc2c(c1)OC(N)=C(C#N)C2c1cccnc1 (configuration not stated)	-3	-1	77*	97*	32	53*
COc1ccc(-c2nc(CS(=O)CC(=O)N3CCCC3)c(C)o2)cc1 (configuration not stated)	101*	0	10	-8	-3	10
c1ccc(-c2nc(-c3ccncc3)no2)cc1	0	0	1	-2	-6	-23
COc1ccc(-n2nnnc2S(=O)(=O)Cc2ccc(C(=O)O)cc2)cc1	-2	0	14	7	25	21
CCOC(=O)COc1cccc2c(=O)n(CC(=O)NCc3ccc4c(c3)OCO4)ccc12	2	1	47*	51*	6	21
Cc1noc(C)c1CSc1nc2ccccc2c(=O)n1-c1ccc(F)cc1F	0	0	21	92*	46*	22
O=C1CC(N2CCC(c3nc4ccccc4s3)CC2)C(=O)N1 (configuration not stated)	-6	0	-9	-4	-4	-3
Nc1nonc1C(=O)NCCNCc1ccccc1OCc1ccccc1F	0	0	4	8	34	8
Cc1cc(C(=O)OCC(=O)Nc2ncc(C(F)(F)F)cc2Cl)c(C)o1	-3	-1	0	4	-2	7
CCOc1ccc(-c2nc(CSCC(=O)NCCN3CCOCC3)c(C)o2)cc1	-3	0	7	7	-3	15
COc1ccc(S(=O)(=O)NCc2ccncc2)cc1OC	0	1	3	21	-11	23
Cc1cccc(N2CCN(C(=O)c3ccncc3)CC2)c1C	2	19*	-3	60*	-7	16
SMILES	HTR1A agonist	5HT1E ag	5HT1E antag	Jurkat viability	5HT1a antag	HEK293 NFkB inh
C=CCSC1=C(C#N)C(c2ccc(OCC)cc2)CC(=O)N1 (configuration not stated)	1	0	5	-2	-6	8
O=C(C1CCCN(S(=O)(=O)Cc2ccccc2)C1)N1CCc2ccccc21 (configuration not stated)	-2	-1	2	nt	6	17
COc1cccc(C(=O)Nc2ccc(C)cc2)c1	164*	1	-1	nt	4	-44
Oc1c(CN2CCN(c3ccccn3)CC2)cc(Cl)c2cccnc12	-3	2	54*	45*	54*	21
COc1cccc(-c2nnc(NC(=O)c3ccc(S(=O)(=O)N4CCOCC4)cc3)o2)c1	-1	0	-2	0	12	11
O=C(C1CC1)N1CCN(c2nc3ccccc3s2)CC1	-2	0	-7	1	-14	-11
COc1ccc(C(=O)COC(=O)CCn2nnc(-c3cccs3)n2)cc1	0	-1	-5	3	12	-11
Cn1c(=O)c2c(nc(NCCCO)n2CCc2ccccc2)n(C)c1=O	-1	1	22	nt	-2	-2
Cc1cccc(N2CCN(C(=O)CCn3c(=O)[nH]c4ccccc4c3=O)CC2)c1C	2	0	-9	-4	-18	14
Cc1n[nH]c(C)c1S(=O)(=O)N1CCN(C(=O)c2ccco2)CC1	-3	-2	-11	-1	1	-6
COc1ccccc1OCc1nc(Cc2ccc(Cl)cc2)no1	-1	0	-1	-1	-1	2
CCOc1ccccc1N1CCN(C(=O)c2ccncc2)CC1	0	2	2	7	-1	13
CC(C)C[C@H](N)c1nnc(S(=O)(=O)Cc2ccc(F)cc2)o1	0	0	43*	10	88*	23
CCc1nc(C)c(C#N)c2cc(OC)c(OC)cc12	3	0	44*	-4	12	6
CC1(C)Cc2c(c(N3CCCC3)nc3sc4c(N5CCN(CCO)CC5)ncnc4c23)CO1	6	1	41*	nt	-6	8
Cc1noc(C)c1CSc1nc2[nH]ncc2c(=O)n1-c1ccccc1	-1	0	52*	83*	37	32
Cn1c(Cn2c(=O)sc3ccccc32)nnc1SCC(=O)NCc1ccc(F)cc1	40*	0	-24	-2	-11	8
CCOC(=O)C1=C(N)n2c(s/c(=C\c3ccco3)c2=O)=C(C(=O)OCC)C1c1ccco1 (configuration not stated)	-2	0	-3	61*	6	18
CCc1nnc(NC=C2C(=O)OC(C)(C)OC2=O)s1	-4	0	4	5	-10	8
CSC1=C(C#N)C(c2ccc(Cl)cc2)C2=C(CC(C)(C)CC2=O)N1 (configuration not stated)	-3	1	-15	36*	7	5
